{
  "source": "ChEMBL document CHEMBL3351588",
  "about": "“Design, synthesis and biological evaluation of N-alkyl or aryl substituted isoindigo derivatives as potential dual cyclin-dependent kinase 2 (CDK2)/glycogen synthase kinase 3β (GSK-3β) phosphorylation inhibitors” (Eur J Med Chem, 2014)",
  "key": {"K562 [1]": {"system": "K562", "assay": "Induction of necrosis in human K562 cells after 24 hrs by Annexin V-FITC/propidium iodide staining based flow cytometry", "format": "functional, cell-based", "procedure,_shortened": "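Cells exposed to 0, 5.0, 10.0, 15.0, 20.0 or 30.0 μM for 24 h, or 0.5% DMSO. Stained with FITC–Annexin V and PI counterstain, then read by flow cytometry. Annexin V+/PI− scored as early apoptotic; Annexin V+/PI+ scored as late apoptotic/necrotic.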"}, "K562 [2]": {"system": "K562", "assay": "Reduction in c-myc protein expression in human K562 cells at 5 to 30 uM after 24 hrs by Western blotting method", "format": "functional, cell-based"}, "K562 [3]": {"system": "K562", "assay": "Induction of cell cycle arrest in human K562 cells assessed as reduction in accumulation at G2/M phase after 24 hrs by propidium iodide staining based flow cytometry", "format": "functional"}, "K562 [4]": {"system": "K562", "assay": "Induction of apoptosis in human K562 cells assessed as early apoptotic cells level at 5 uM after 24 hrs by Annexin V-FITC/propidium iodide staining based flow cytometry (reference value: […])", "format": "functional"}, "K562 [5]": {"system": "K562", "assay": "Induction of cell cycle arrest in human K562 cells assessed as accumulation at G0/G1 phase at 20 uM after 24 hrs by propidium iodide staining based flow cytometry (reference value: 36.14%)", "format": "functional"}, "K562 [6]": {"system": "K562", "assay": "Induction of apoptosis in human K562 cells assessed as viable cells level at 20 uM after 24 hrs by Annexin V-FITC/propidium iodide staining based flow cytometry (reference value: 97.64%)", "format": "functional", "procedure,_shortened": "(§1)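 K562 cells exposed for 24 h or 48 h to 0, 5.0, 10.0, 15.0, 20.0 or 30.0 µM; vehicle DMSO 0.5% v/v. Cells stained with FITC-Annexin V, then counterstained with PI, and analysed by FACScan flow cytometry. Quadrants: Annexin V−/PI− viable; Annexin V+/PI− early apoptotic; Annexin V+/PI+ late apoptotic/necrotic.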"}, "K562 [7]": {"system": "K562", "assay": "Reduction in CDK2 protein expression in human K562 cells at 5 to 30 uM after 24 hrs by Western blotting method", "format": "functional, cell-based"}, "K562 [8]": {"system": "K562", "assay": "Induction of apoptosis in human K562 cells assessed as necrotic cells level at 20 uM after 48 hrs by Annexin V-FITC/propidium iodide staining based flow cytometry (reference value: 0.01%)", "format": "functional", "procedure,_shortened": "as §1"}, "K562 [9]": {"system": "K562", "assay": "Induction of apoptosis in human K562 cells assessed as necrotic cells level at 20 uM after 24 hrs by Annexin V-FITC/propidium iodide staining based flow cytometry (reference value: 0.0%)", "format": "functional", "procedure,_shortened": "as §1"}, "K562 [10]": {"system": "K562", "assay": "Induction of apoptosis in human K562 cells assessed as early apoptotic cells level at 20 uM after 24 hrs by Annexin V-FITC/propidium iodide staining based flow cytometry (reference value: […])", "format": "functional"}, "[11]": {"target": "Glycogen synthase kinase-3 beta (Homo sapiens) (UniProt P49841)", "sequence (P49841 whole entry, looked up)": "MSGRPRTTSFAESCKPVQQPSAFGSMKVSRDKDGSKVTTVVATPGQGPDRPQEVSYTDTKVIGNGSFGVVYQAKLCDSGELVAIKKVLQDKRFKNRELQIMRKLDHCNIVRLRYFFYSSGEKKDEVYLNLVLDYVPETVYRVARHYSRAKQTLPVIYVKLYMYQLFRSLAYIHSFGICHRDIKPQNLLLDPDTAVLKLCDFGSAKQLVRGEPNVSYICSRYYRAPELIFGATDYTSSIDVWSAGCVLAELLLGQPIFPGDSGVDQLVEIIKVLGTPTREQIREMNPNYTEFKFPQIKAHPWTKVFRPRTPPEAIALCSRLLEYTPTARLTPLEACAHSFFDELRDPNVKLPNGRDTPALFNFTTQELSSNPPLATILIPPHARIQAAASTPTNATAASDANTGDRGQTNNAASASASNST", "assay": "Inhibition of GSK3beta Ser9 phosphorylation in human K562 cells at 5 to 30 uM after 24 hrs by Western blotting method", "format": "cell-based"}, "K562 [12]": {"system": "K562", "assay": "Induction of cell cycle arrest in human K562 cells assessed as accumulation at G0/G1 phase at 30 uM after 24 hrs by propidium iodide staining based flow cytometry (reference value: 36.14%)", "format": "functional"}, "K562 [13]": {"system": "K562", "assay": "Induction of cell cycle arrest in human K562 cells assessed as accumulation at G2/M phase at 20 uM after 24 hrs by propidium iodide staining based flow cytometry (reference value: 18.96%)", "format": "functional"}, "K562 [14]": {"system": "K562", "assay": "Induction of apoptosis in human K562 cells assessed as necrotic cells level at 15 uM after 24 hrs by Annexin V-FITC/propidium iodide staining based flow cytometry (reference value: 0.0%)", "format": "functional", "procedure,_shortened": "as §1"}, "K562 [15]": {"system": "K562", "assay": "Induction of apoptosis in human K562 cells assessed as late apoptotic cells level at 15 uM after 48 hrs by Annexin V-FITC/propidium iodide staining based flow cytometry (reference value: 0.54%)", "format": "functional", "procedure,_shortened": "as §1"}, "K562 [16]": {"system": "K562", "assay": "Induction of apoptosis in human K562 cells assessed as viable cells level at 5 uM after 24 hrs by Annexin V-FITC/propidium iodide staining based flow cytometry (reference value: 97.64%)", "format": "functional", "procedure,_shortened": "as §1"}, "K562 [17]": {"system": "K562", "assay": "Induction of apoptosis in human K562 cells assessed as necrotic cells level at 15 uM after 48 hrs by Annexin V-FITC/propidium iodide staining based flow cytometry (reference value: 0.01%)", "format": "functional", "procedure,_shortened": "as §1"}, "K562 [18]": {"system": "K562", "assay": "Induction of apoptosis in human K562 cells assessed as viable cells level at 15 uM after 48 hrs by Annexin V-FITC/propidium iodide staining based flow cytometry (reference value: 99.21%)", "format": "functional", "procedure,_shortened": "as §1"}, "L1210": {"system": "L1210", "assay": "Cytotoxicity against mouse L1210 cells after 48 hrs by SRB assay", "format": "functional, cell-based", "conditions": "L1210, 48 h", "procedure,_shortened": "(§2)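 Cells seeded at 5 × 10³ per well and allowed to attach for 12 h, then exposed to a range of drug concentrations in their own medium for 48 h. Fixed with ice-cold TCA for 1 h at 4 °C, washed, then stained with 0.4% SRB for 30 min at room temperature. IC50 is the mean of three independent experiments.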"}, "A549": {"system": "A549", "assay": "Cytotoxicity against human A549 cells after 48 hrs by SRB assay", "format": "functional, cell-based", "conditions": "A549, 48 h", "procedure,_shortened": "as §2"}, "K562 [19]": {"system": "K562", "assay": "Induction of apoptosis in human K562 cells after 24 hrs by Annexin V-FITC/propidium iodide staining based flow cytometry", "format": "functional, cell-based", "procedure,_shortened": "as §1"}, "K562 [20]": {"system": "K562", "assay": "Induction of apoptosis in human K562 cells assessed as viable cells level at 10 uM after 24 hrs by Annexin V-FITC/propidium iodide staining based flow cytometry (reference value: 97.64%)", "format": "functional", "procedure,_shortened": "as §1"}, "K562 [21]": {"system": "K562", "assay": "Induction of cell cycle arrest in human K562 cells assessed as accumulation at S phase at 20 uM after 24 hrs by propidium iodide staining based flow cytometry (reference value: 44.90%)", "format": "functional"}, "K562 [22]": {"system": "K562", "assay": "Induction of apoptosis in human K562 cells assessed as viable cells level at 10 uM after 48 hrs by Annexin V-FITC/propidium iodide staining based flow cytometry (reference value: 99.21%)", "format": "functional", "procedure,_shortened": "as §1"}, "K562 [23]": {"system": "K562", "assay": "Induction of necrosis in human K562 cells after 48 hrs by Annexin V-FITC/propidium iodide staining based flow cytometry", "format": "functional, cell-based"}, "K562 [24]": {"system": "K562", "assay": "Induction of cell cycle arrest in human K562 cells assessed as accumulation at S phase after 24 hrs by propidium iodide staining based flow cytometry", "format": "functional"}, "K562 [25]": {"system": "K562", "assay": "Induction of apoptosis in human K562 cells assessed as late apoptotic cells level at 15 uM after 24 hrs by Annexin V-FITC/propidium iodide staining based flow cytometry (reference value: 0.79%)", "format": "functional", "procedure,_shortened": "as §1"}, "K562 [26]": {"system": "K562", "assay": "Induction of apoptosis in human K562 cells assessed as viable cells level at 20 uM after 48 hrs by Annexin V-FITC/propidium iodide staining based flow cytometry (reference value: 99.21%)", "format": "functional", "procedure,_shortened": "as §1"}, "K562 [27]": {"system": "K562", "assay": "Induction of cell cycle arrest in human K562 cells assessed as accumulation at G0/G1 phase at 5 uM after 24 hrs by propidium iodide staining based flow cytometry (reference value: 36.14%)", "format": "functional"}, "K562 [28]": {"system": "K562", "assay": "Induction of cell morphological changes in human K562 cells assessed as nuclear fragmentation at 5 to 30 uM after 24 hrs by Hoechst 33342/propidium iodide staining based inverted fluorescence microscopy", "format": "functional", "procedure,_shortened": "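Cells treated for 24 h with 5.0–30.0 μM or with 0.5% DMSO, then collected and washed with PBS. Stained with Hoechst 33342 (5.0 μg/mL, 10 min, 37 °C), then with PI (10.0 μg/mL, 10 min, room temperature, dark). Nuclei scored by fluorescence microscopy as condensed/bright, fragmented, or PI-positive.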"}},
  "note": "Activity calls are given as the source filed them. No cut-off for these calls is given here.",
  "data": [
    {"smiles": "COc1ccc(N2C(=O)/C(=C3/C(=O)Nc4ccccc43)c3ccccc32)cc1", "values": [
      {"measurement": "Activity", "setting": "K562 [1]", "value": "Dose-dependent effect"},
      {"measurement": "inhibition", "setting": "K562 [2]", "value": "Dose-dependent effect"},
      {"measurement": "Activity", "setting": "K562 [3]", "value": "Dose-dependent effect"},
      {"measurement": "Activity", "setting": "K562 [4]", "value": 2.25, "unit": "%"},
      {"measurement": "Activity", "setting": "K562 [5]", "value": 32.01, "unit": "%"},
      {"measurement": "Activity", "setting": "K562 [6]", "value": 72.9, "unit": "%"},
      {"measurement": "inhibition", "setting": "K562 [7]", "value": "Dose-dependent effect"},
      {"measurement": "Activity", "setting": "K562 [8]", "value": 0.51, "unit": "%"},
      {"measurement": "Activity", "setting": "K562 [9]", "value": 0.01, "unit": "%"},
      {"measurement": "Activity", "setting": "K562 [10]", "value": 14.44, "unit": "%"},
      {"measurement": "inhibition", "setting": "[11]", "value": "Dose-dependent effect"},
      {"measurement": "Activity", "setting": "K562 [12]", "value": 25.43, "unit": "%"},
      {"measurement": "Activity", "setting": "K562 [13]", "value": 11.65, "unit": "%"},
      {"measurement": "Activity", "setting": "K562 [14]", "value": 0.01, "unit": "%"},
      {"measurement": "Activity", "setting": "K562 [15]", "value": 2.2, "unit": "%"},
      {"measurement": "Activity", "setting": "K562 [16]", "value": 96.21, "unit": "%"},
      {"measurement": "Activity", "setting": "K562 [17]", "value": 0.02, "unit": "%"},
      {"measurement": "Activity", "setting": "K562 [18]", "value": 95.68, "unit": "%"},
      {"measurement": "IC50", "setting": "L1210", "value": 102, "unit": "µM"},
      {"measurement": "IC50", "setting": "A549", "value": 31.9, "unit": "µM"},
      {"measurement": "Activity", "setting": "K562 [19]", "value": "Dose-dependent effect"},
      {"measurement": "Activity", "setting": "K562 [20]", "value": 93.14, "unit": "%"},
      {"measurement": "Activity", "setting": "K562 [21]", "value": 56.34, "unit": "%"},
      {"measurement": "Activity", "setting": "K562 [22]", "value": 96.91, "unit": "%"},
      {"measurement": "Activity", "setting": "K562 [23]", "value": "Dose-dependent effect"},
      {"measurement": "Activity", "setting": "K562 [24]", "value": "Dose-dependent effect"},
      {"measurement": "Activity", "setting": "K562 [25]", "value": 4.48, "unit": "%"},
      {"measurement": "Activity", "setting": "K562 [26]", "value": 82.42, "unit": "%"},
      {"measurement": "Activity", "setting": "K562 [27]", "value": 37.16, "unit": "%"},
      {"measurement": "Activity", "setting": "K562 [28]", "value": "Active"}
    ]}
  ]
}
